ChEMBL document CHEMBL1125535, “Benzothiazole hydroxy ureas as inhibitors of 5-lipoxygenase: use of the hydroxyurea moiety as a replacement for hydroxamic acid” (J Med Chem, 1992)

Target: T1, Polyunsaturated fatty acid 5-lipoxygenase (Homo sapiens, UniProt P09917)
T1 sequence (P09917 whole entry): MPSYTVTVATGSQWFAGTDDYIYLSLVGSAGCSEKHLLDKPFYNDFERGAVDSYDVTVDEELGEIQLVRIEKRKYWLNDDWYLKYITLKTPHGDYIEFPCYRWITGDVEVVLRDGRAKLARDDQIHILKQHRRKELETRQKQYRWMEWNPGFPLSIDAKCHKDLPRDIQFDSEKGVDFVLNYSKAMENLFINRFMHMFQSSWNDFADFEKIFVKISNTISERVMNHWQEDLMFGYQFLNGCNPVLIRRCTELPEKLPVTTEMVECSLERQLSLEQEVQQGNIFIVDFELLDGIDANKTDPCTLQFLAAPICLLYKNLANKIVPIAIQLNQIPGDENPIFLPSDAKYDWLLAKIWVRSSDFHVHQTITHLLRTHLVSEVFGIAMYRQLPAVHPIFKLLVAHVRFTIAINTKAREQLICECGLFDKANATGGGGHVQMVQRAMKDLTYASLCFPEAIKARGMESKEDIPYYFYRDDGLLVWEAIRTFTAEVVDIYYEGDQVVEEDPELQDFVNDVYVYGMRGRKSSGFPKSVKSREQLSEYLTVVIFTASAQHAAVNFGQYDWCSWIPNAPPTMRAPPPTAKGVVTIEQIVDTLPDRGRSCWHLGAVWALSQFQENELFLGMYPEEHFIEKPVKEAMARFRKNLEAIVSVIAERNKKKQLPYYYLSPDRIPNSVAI
Experiment: In vitro effective concentration required to inhibit ionophore stimulated-human peripheral blood leukocytes; inactive; call rule not given here
Assay type: functional

Row | Structure (SMILES) | EC50
1 | CON(C)C(=O)NCCSc1nc2ccccc2s1 | Not Active
2 | CNC(=O)NCCSc1nc2ccccc2s1 | Not Active

More lines, now with the values ahead:

Row | EC50 | Structure (SMILES)
3 | Not Active | CNC(=O)CCSc1nc2ccccc2s1
4 | Not Active | CONC(=O)NCCSc1nc2ccccc2s1

System: Mus musculus
Experiment: In vivo 5-Lipoxygenase inhibitory activity by using mouse zymosan peritonitis model
Assay type: functional, organism-based
Summary of the method: (§1)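 CD-1 mice (18–25 g) received compound orally in 0.5% methyl cellulose, then 3 mg zymosan-A in 0.5 mL 0.9% saline ip 1 h later. Samples were held on ice ≥30 min and spun at 28000g for 15 min at 4 °C. Supernatants were dried under nitrogen and stored at −70 °C. LTC4 measured by [3H]RIA on a 1:20 dilution.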

Row | Structure (SMILES) | EC50 [mg/kg]
5 | CC(c1cc2ccccc2s1)N(O)C(N)=O (stereo not drawn) [ZILEUTON] | 1.6
6 | CN(O)C(=O)NCCCSc1nc2ccccc2s1 | 23
7 | CN(O)C(=O)NCSc1nc2ccccc2s1 | 65.9
8 | COc1ccc(-n2nc(CCC(=O)N(C)O)cc2-c2ccc(Cl)cc2)cc1 [TEPOXALIN] | 44.5

Second part, the compound after the results:

Row | EC50 [mg/kg] | Structure (SMILES)
9 | 41 | CN(O)C(=O)NCCSc1nc2ccccc2s1
10 | 23.1 | CN(O)C(=O)NCCSc1nc2cc(Cl)ccc2s1
11 | 8.5 | NC1=NN(c2cccc(C(F)(F)F)c2)CC1 [BW-755C]

Target: T1, Polyunsaturated fatty acid 5-lipoxygenase
Experiment: In vitro inhibition of ionophore stimulated LTB4 release from human peripheral blood leukocytes.
Assay type: functional
Summary of the method: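 Leukocytes from pooled human venous blood were isolated by plasmagel sedimentation and erythrocyte lysis, then set to 1×10^6 cells/mL in modified Eagle MEM. Cells were preincubated 5 min at 37 °C with DMSO vehicle or compound, then stimulated 5 min at 37 °C with A23187 (5 µL of 0.1 mM). Reaction stopped on ice with cold Ca-free PBS; supernatant LTB4 measured by [3H]RIA.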

Row | Structure (SMILES) | EC50 [µM]
12 | CC(C)c1ccc2nc(SCCNC(=O)N(C)O)sc2c1 | 0.16
13 | CN(O)C(=O)/C=C/Sc1nc2ccccc2s1 | 0.13
14 | O=C(NO)NCCSc1nc2cc(Cl)ccc2s1 | 24.5
15 | CC(C)N(O)C(=O)NCCSc1nc2ccccc2s1 | 0.13
16 | CN(O)C(=O)CSc1nc2ccccc2s1 | 0.07
17 | CN(O)C(=O)CCSc1nc2cc(Cl)ccc2s1 | 0.02
18 | CN(O)C(=O)NCCCSc1nc2ccccc2s1 | 0.045
19 | CN(O)C(=O)NCSc1nc2ccccc2s1 | 1.07
20 | CN(O)C(=O)NCCSc1nc2cc(C(F)(F)F)ccc2s1 | 3.2
21 | CC(C)N(O)C(=O)NCCSc1nc2cc(Cl)ccc2s1 | 0.07
22 | COc1ccc(-n2nc(CCC(=O)N(C)O)cc2-c2ccc(Cl)cc2)cc1 [TEPOXALIN] | 0.07
23 | CCOc1ccc2nc(SCCNC(=O)N(C)O)sc2c1 | 0.11

Next, values leading:

Row | EC50 [µM] | Structure (SMILES)
24 | 0.09 | CN(O)C(=O)NCCSc1nc2ccccc2s1
25 | 0.039 | CN(O)C(=O)CCSc1nc2ccccc2s1
26 | 0.07 | CC(C)N(O)C(=O)NCCCSc1nc2ccccc2s1
27 | 0.02 | CN(O)C(=O)NCCSc1nc2cc(Cl)ccc2s1
28 | 0.53 | CN(O)C(=O)NCCSc1nc2cccc(Cl)c2s1
29 | 0.39 | CCOc1ccc2nc(SCCNC(=O)N(O)C(C)C)sc2c1
30 | 5.2 | O=C(NO)NCCSc1nc2ccccc2s1

System: Mus musculus
Experiment: In vivo 5-Lipoxygenase inhibitory activity by using mouse zymosan peritonitis model; inactive
Assay type: functional, organism-based
Summary of the method: as §1

Row | Structure (SMILES) | EC50
31 | CC(C)c1ccc2nc(SCCNC(=O)N(C)O)sc2c1 | Not Active
32 | O=C(NO)NCCSc1nc2cc(Cl)ccc2s1 | Not Active
33 | CC(C)N(O)C(=O)NCCSc1nc2ccccc2s1 | Not Active
34 | CON(C)C(=O)NCCSc1nc2ccccc2s1 | Not Active
35 | CNC(=O)NCCSc1nc2ccccc2s1 | Not Active
36 | CN(O)C(=O)NCCSc1nc2cc(C(F)(F)F)ccc2s1 | Not Active
37 | CC(C)N(O)C(=O)NCCSc1nc2cc(Cl)ccc2s1 | Not Active
38 | CCOc1ccc2nc(SCCNC(=O)N(C)O)sc2c1 | Not Active

The next lines start with the values.

Row | EC50 | Structure (SMILES)
39 | Not Active | CC(C)N(O)C(=O)NCCCSc1nc2ccccc2s1
40 | Not Active | CN(O)C(=O)NCCSc1nc2cccc(Cl)c2s1
41 | Not Active | CCOc1ccc2nc(SCCNC(=O)N(O)C(C)C)sc2c1
42 | Not Active | CONC(=O)NCCSc1nc2ccccc2s1
43 | Not Active | O=C(NO)NCCSc1nc2ccccc2s1
